The source made the active and inactive calls. The rule behind the calls is not given here.
Legend:
[1] = test system: Rattus norvegicus; assay: Inhibition of testosterone levels in Crl:CD(SD) rat plasma assessed as plasma testosterone level <0.04 ng/ml at 100 pmol/hr, sc administered as continuous dosing through alzet osmotic pump for 4 weeks by radioimmunoassay; format: functional, organism-based
Outline: (§1)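 Peptide dissolved in 50% DMSO at 3, 10, 30 or 100 µM, loaded into ALZET osmotic pumps for 3 to 100 pmol/h. Pumps implanted sc in 5 Crl:CD(SD) male rats. Plasma testosterone measured by RIA after 1 or 4 weeks. Values below the 0.04 ng/mL detection limit were treated as 0.04. Count of rats below the limit.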

[2] = Inhibition of testosterone levels in sc dosed Crl:CD(SD) rat plasma assessed as compound dosing causing plasma testosterone level <0.04 ng/ml in all tested animals administered as continuous dosing through alzet osmotic pump for 1 to 4 weeks by radio-immunoassay; format: functional
[3] = test system: Rattus norvegicus; assay: Inhibition of testosterone levels in Crl:CD(SD) rat plasma assessed as plasma testosterone level <0.04 ng/ml at 30 pmol/hr, sc administered as continuous dosing through alzet osmotic pump for 1 week by radio-immunoassay; format: functional, organism-based; outline: as §1
[4] = Conformational changes of the compound in distilled water assessed as decrease in beta-sheet content at 0.1 mg/ml by preliminary circular dichroism analysis; parameters: scale not given: the % may be the effect or the level left
[5] = test system: Rattus norvegicus; assay: Inhibition of testosterone levels in Crl:CD(SD) rat plasma assessed as plasma testosterone level <0.04 ng/ml at 100 pmol/hr, sc administered as continuous dosing through alzet osmotic pump for 1 week by radioimmunoassay; format: functional, organism-based; outline: as §1
[6] = Cmax in Sprague-Dawley rat plasma at 1 mg/kg, sc by LC/MS analysis; format: ADME, organism-based; parameters: dose 1 mg/kg, route subcutaneous
Outline: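 Single subcutaneous 1 mg/kg dose to SD rats (n=3 per group). Plasma drawn at 5, 10, 15, 30 min and 1, 2, 4, 8, 24 h. Proteins removed with 0.2% formic acid/methanol (1:4, v/v) plus acetonitrile, centrifuged, supernatant diluted in 0.4% aqueous formic acid, then measured by LC/MS. Noncompartmental analysis per rat, mean ± SD.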

[7] = Solubility of the compound in water at 20 mg/ml; format: physicochemical; conditions: buffer
[8] = test system: Rattus norvegicus; assay: Inhibition of testosterone levels in CD(SD) rat assessed as plasma testosterone level <0.04 ng/ml at 0.1 nmol/hr, sc administered continuously for 6 days through alzet osmotic pump measured after 6 days by radio-immunoassay; format: functional, organism-based
[9] = molecular target: KiSS-1 receptor (Rattus norvegicus, UniProt Q924U1); assay: Agonist activity at rat KISS1R expressed in CHO/dhfr cells assessed as increase in intracellular Ca2+ levels measured for 180 secs by Fluo 3-AM dye based FLIPR assay; format: functional, cell-based
Chain of KiSS-1 receptor (Rattus norvegicus, UniProt Q924U1) (Q924U1 whole entry): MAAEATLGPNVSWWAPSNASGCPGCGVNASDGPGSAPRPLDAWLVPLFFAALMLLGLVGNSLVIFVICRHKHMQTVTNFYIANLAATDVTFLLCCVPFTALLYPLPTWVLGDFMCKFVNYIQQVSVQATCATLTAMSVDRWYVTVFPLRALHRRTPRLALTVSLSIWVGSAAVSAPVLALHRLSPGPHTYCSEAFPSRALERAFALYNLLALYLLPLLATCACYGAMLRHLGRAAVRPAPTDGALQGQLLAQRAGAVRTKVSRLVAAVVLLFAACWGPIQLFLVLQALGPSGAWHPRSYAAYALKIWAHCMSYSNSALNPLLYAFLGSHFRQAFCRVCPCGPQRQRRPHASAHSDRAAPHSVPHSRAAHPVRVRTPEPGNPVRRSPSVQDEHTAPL

[10] = molecular target: KiSS-1 receptor (Homo sapiens, UniProt Q969F8); assay: Agonist activity at human KISS1R expressed in CHO/dhfr cells assessed as increase in intracellular Ca2+ levels measured for 180 secs by Fluo 3-AM dye based FLIPR assay; format: functional, cell-based
Chain of KiSS-1 receptor (Homo sapiens, UniProt Q969F8) (Q969F8 whole entry): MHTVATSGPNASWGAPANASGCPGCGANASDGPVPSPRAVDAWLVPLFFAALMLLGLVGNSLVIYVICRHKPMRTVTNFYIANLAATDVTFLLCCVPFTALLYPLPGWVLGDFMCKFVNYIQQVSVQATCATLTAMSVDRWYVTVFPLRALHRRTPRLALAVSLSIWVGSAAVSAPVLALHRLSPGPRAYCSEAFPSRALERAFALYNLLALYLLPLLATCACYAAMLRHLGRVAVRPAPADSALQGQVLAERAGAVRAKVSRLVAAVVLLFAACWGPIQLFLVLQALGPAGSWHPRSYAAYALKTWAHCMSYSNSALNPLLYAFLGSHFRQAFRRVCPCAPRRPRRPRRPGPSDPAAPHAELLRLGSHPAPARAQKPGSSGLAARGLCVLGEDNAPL
Outline: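 CHO cells expressing human KISS1R; FLIPR recording of ligand-induced [Ca2+]i rise over time. Maximum response taken and expressed as percent of the response to a maximal concentration of metastin(45-54). EC50 = concentration giving half-maximal mobilization, from nonlinear regression of smoothed data. Reported as ratio to the metastin(45-54) EC50.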

[11] = test system: Rattus norvegicus; assay: Inhibition of testosterone levels in CD(SD) rat assessed as plasma testosterone level <0.04 ng/ml at 0.01 nmol/hr, sc administered continuously for 6 days through alzet osmotic pump measured after 6 days by radio-immunoassay; format: functional, organism-based

SMILES	inhibition [1]	MED [2]	inhibition [3]	Activity [4]	inhibition [5]	Cmax [6]	solubility [7]	inhibition [8]	EC50 [9]	EC50 [10]	inhibition [11]
CNC(=N)NCCC[C@H](NC(=O)[C@H](CC(C)C)NC(=O)NNC(=O)[C@H](Cc1ccccc1)NC(=O)[C@@H](NC(=O)[C@H](CC(N)=O)NC(=O)[C@@H](Cc1c[nH]c2ccccc12)NC(=O)[C@@H](Cc1ccc(O)cc1)NC(C)=O)[C@@H](C)O)C(=O)N[C@@H](Cc1c[nH]c2ccccc12)C(N)=O	Active	100 pmol/h	Active	34.8%	Active	0.1 µg/mL	Soluble	Active	–	–	–
CNC(=N)NCCC[C@H](NC(=O)[C@H](CC(C)C)NC(=O)NNC(=O)[C@H](Cc1ccccc1)NC(=O)[C@@H](NC(=O)[C@H](CC(N)=O)NC(=O)[C@@H]1CCCN1C(=O)[C@@H](Cc1ccc(O)cc1)NC(C)=O)[C@@H](C)O)C(=O)N[C@@H](Cc1c[nH]c2ccccc12)C(N)=O	–	–	–	–	–	–	–	–	9.3 nM	0.48 nM	Active
CNC(=N)NCCC[C@H](NC(=O)[C@H](CC(C)C)NC(=O)NNC(=O)[C@H](Cc1ccccc1)NC(=O)[C@@H](NC(=O)[C@H](CC(N)=O)NC(=O)[C@@H](CCCCN)NC(=O)[C@@H](Cc1ccc(O)cc1)NC(C)=O)[C@@H](C)O)C(=O)N[C@@H](Cc1c[nH]c2ccccc12)C(N)=O	–	–	–	–	–	–	–	Active	18 nM	3.6 nM	–
CNC(=N)NCCC[C@H](NC(=O)[C@H](CC(C)C)NC(=O)NNC(=O)[C@H](Cc1ccccc1)NC(=O)[C@@H](NC(=O)[C@H](CC(N)=O)NC(=O)[C@@H](CCC(=O)O)NC(=O)[C@@H](Cc1ccc(O)cc1)NC(C)=O)[C@@H](C)O)C(=O)N[C@@H](Cc1c[nH]c2ccccc12)C(N)=O	–	–	–	–	–	–	–	Active	40 nM	22 nM	–
CNC(=N)NCCC[C@H](NC(=O)[C@H](CC(C)C)NC(=O)NNC(=O)[C@H](Cc1ccccc1)NC(=O)[C@@H](NC(=O)[C@H](CC(N)=O)NC(=O)[C@H](Cc1c[nH]c2ccccc12)NC(=O)[C@@H](Cc1ccc(O)cc1)NC(C)=O)[C@@H](C)O)C(=O)N[C@@H](Cc1c[nH]c2ccccc12)C(N)=O	–	–	–	–	–	–	Insoluble	–	4.8 nM	0.61 nM	Active

From ChEMBL document CHEMBL3860048 (J Med Chem, 2016)
